# According to ChEMBL document CHEMBL4190292, “Electrophilic Triterpenoid Enones: A Comparative Thiol-Trapping and Bioactivity Study” (J Nat Prod, 2017):
# How the values were obtained:
# Assay type in all cases: cell-based
# [1] = Inhibition of TNF-alpha stimulated NF-kappaB (unknown origin) expressed in mouse NIH/3T3 cells after 6 hrs by luciferase reporter gene assay; conditions: NIH3T3, 6 h
# Procedure, shortened: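 NIH-3T3-KBF-Luc mouse fibroblasts given TNFα (20 ng/mL) with or without compounds for 6 h. Cells washed, lysed in Tris-phosphate pH 7.8 buffer, and luciferase read on the supernatant. Inhibition expressed as percent of TNFα-induced NF-κB activity (100%). Mean of at least five independent experiments.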
# [2] = target: T1, Nuclear factor erythroid 2-related factor 2 (Homo sapiens) (UniProt Q16236); test: Activation of Nrf2 (unknown origin) expressed in human HaCaT-ARE-luc cells after 6 hrs by luciferase reporter gene assay relative to control tertbutylhydroquinone
# T1 sequence (whole entry): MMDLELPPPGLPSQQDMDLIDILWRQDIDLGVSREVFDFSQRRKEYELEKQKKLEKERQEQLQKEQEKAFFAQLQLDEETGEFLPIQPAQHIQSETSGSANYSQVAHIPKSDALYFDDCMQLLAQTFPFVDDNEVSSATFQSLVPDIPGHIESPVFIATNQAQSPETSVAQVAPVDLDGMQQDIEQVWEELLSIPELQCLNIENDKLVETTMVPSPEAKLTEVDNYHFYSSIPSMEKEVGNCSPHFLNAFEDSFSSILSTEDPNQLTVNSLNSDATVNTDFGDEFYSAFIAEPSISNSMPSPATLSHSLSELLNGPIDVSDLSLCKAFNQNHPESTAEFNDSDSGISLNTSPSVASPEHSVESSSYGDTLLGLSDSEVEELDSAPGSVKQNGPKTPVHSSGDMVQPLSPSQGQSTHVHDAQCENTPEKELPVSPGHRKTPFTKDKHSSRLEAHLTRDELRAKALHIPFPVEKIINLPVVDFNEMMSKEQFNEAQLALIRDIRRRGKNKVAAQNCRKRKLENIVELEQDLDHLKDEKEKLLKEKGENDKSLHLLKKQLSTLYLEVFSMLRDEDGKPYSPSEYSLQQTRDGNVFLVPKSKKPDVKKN
# [3] = target: T2, Nuclear factor erythroid 2-related factor 2 (Homo sapiens, UniProt Q16236); test: Activation of Nrf2 (unknown origin) expressed in human HaCaT-ARE-luc cells after 6 hrs by luciferase reporter gene assay
# T2 sequence (Q16236 whole entry): T1 sequence (whole entry)
# Procedure, shortened: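 HaCaT-ARE-Luc keratinocytes in DMEM with 10% FBS, 37 °C, 5% CO2, exposed to compounds for 6 h. Cells then washed with PBS and lysed (Tris-phosphate pH 7.8, MgCl2, DTT, Triton X-100, glycerol, 15 min RT). Luciferase RLU read on the supernatant and EC50 derived. Mean of at least five independent experiments.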
# [4] = test system: HaCaT; test: Cytotoxicity against human HaCaT cells harboring pARE-Luc assessed as reduction in cell viability at >5 to 10 uM
# [5] = target: Signal transducer and activator of transcription 3 (Homo sapiens, UniProt P40763); test: Inhibition of IFN-gamma stimulated STAT3 (unknown origin) expressed in human HeLa cells after 6 hrs by luciferase reporter gene assay
# Sequence of Signal transducer and activator of transcription 3 (P40763 whole entry): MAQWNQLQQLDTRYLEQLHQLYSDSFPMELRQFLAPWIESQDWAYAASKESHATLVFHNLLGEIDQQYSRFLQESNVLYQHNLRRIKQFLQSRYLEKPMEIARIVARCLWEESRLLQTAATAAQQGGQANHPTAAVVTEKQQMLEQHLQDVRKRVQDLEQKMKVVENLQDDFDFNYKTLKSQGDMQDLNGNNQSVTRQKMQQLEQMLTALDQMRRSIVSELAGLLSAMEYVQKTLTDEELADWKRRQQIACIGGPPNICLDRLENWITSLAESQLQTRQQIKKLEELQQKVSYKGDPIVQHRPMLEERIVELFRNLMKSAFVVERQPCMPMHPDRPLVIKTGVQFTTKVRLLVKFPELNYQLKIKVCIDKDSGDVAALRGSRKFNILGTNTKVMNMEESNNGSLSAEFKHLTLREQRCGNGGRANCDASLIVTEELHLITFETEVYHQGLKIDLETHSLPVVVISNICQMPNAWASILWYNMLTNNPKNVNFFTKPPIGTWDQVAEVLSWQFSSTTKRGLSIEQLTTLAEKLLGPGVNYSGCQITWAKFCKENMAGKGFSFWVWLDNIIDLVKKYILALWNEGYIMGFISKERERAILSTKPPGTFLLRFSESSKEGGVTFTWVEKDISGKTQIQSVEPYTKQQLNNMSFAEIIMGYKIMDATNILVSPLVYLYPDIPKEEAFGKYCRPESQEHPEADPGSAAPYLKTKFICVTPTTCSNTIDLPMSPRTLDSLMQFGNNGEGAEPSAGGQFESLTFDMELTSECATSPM
# Procedure, shortened: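 HeLa-STAT3-Luc cells stimulated with γIFN (20 IU/mL) with or without compounds for 6 h. PBS-washed cells lysed 15 min at room temperature and luciferase RLU measured. Values expressed as percent inhibition of IFN-γ-induced activity (taken as 100%). Mean of at least five independent experiments.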
# [6] = test system: HeLa; test: Cytotoxicity against human HeLa cells harboring pSTAT3-Luc assessed as reduction in cell viability at >5 to 10 uM
SMILES,IC50 [1],further results
COC(=O)[C@]12CCC(C)(C)C[C@H]1C1=CC[C@@H]3[C@@]4(C)C=C(C(=O)O)C(=O)C(C)(C)[C@@H]4CC[C@@]3(C)[C@]1(C)CC2,> 25 µM,Ratio [2]: 0.41
COC(=O)[C@]12CCC(C)(C)C[C@H]1C1=CC[C@@H]3[C@@]4(C)C=C(OC(C)=O)C(=O)C(C)(C)[C@@H]4CC[C@@]3(C)[C@]1(C)CC2,> 25 µM,
CC1(C)CC[C@]2(C(=O)O)CC[C@]3(C)C(=CC[C@@H]4[C@@]5(C)CC[C@H](O)C(C)(C)[C@@H]5CC[C@]43C)[C@@H]2C1 [OLEANOLIC_ACID],> 50 µM,
COC(=O)[C@]12CCC(C)(C)C[C@H]1C1=CC[C@@H]3[C@@]4(C)CC(C#N)=C(O)C(C)(C)[C@@H]4CC[C@@]3(C)[C@]1(C)CC2,> 25 µM,
COC(=O)[C@]12CCC(C)(C)C[C@H]1C1=CC[C@@H]3[C@@]4(C)C=C(I)C(=O)C(C)(C)[C@@H]4CC[C@@]3(C)[C@]1(C)CC2,> 25 µM,
COC(=O)[C@]12CCC(C)(C)C[C@H]1C1=CC[C@@H]3[C@@]4(C)CCC(=O)C(C)(C)[C@@H]4CC[C@@]3(C)[C@]1(C)CC2,> 25 µM,
COC(=O)[C@]12CCC(C)(C)C[C@H]1C1=CC[C@@H]3[C@@]4(C)C=C(c5ccc(C#N)cc5)C(=O)C(C)(C)[C@@H]4CC[C@@]3(C)[C@]1(C)CC2,> 25 µM,
COC(=O)[C@]12CCC(C)(C)C[C@H]1C1=CC[C@@H]3[C@@]4(C)C=CC(=O)C(C)(C)[C@@H]4CC[C@@]3(C)[C@]1(C)CC2,> 25 µM,
COC(=O)[C@]12CCC(C)(C)C[C@H]1C1=CC[C@@H]3[C@@]4(C)CC(C=O)=C(O)C(C)(C)[C@@H]4CC[C@@]3(C)[C@]1(C)CC2,> 25 µM,
COC(=O)[C@]12CCC(C)(C)C[C@H]1C1=CC[C@@H]3[C@@]4(C)Cc5cnoc5C(C)(C)[C@@H]4CC[C@@]3(C)[C@]1(C)CC2,> 25 µM,
COC(=O)C1=C[C@]2(C)[C@H]3CC=C4[C@@H]5CC(C)(C)CC[C@]5(C(=O)OC)CC[C@@]4(C)[C@]3(C)CC[C@H]2C(C)(C)C1=O,> 25 µM,

# Continued, in another order:
IC50 [1],SMILES,further results
1.2 to 2.38 µM,COC(=O)[C@]12CCC(C)(C)C[C@H]1[C@H]1C(=O)C=C3[C@@]4(C)C=C(C#N)C(=O)C(C)(C)[C@@H]4CC[C@@]3(C)[C@]1(C)CC2 [BARDOXOLONE METHYL],Ratio [2]: 40.9
7.69 µM,COC(=O)[C@]12CCC(C)(C)C[C@H]1C1=CC[C@@H]3[C@@]4(C)C=C(C=O)C(=O)C(C)(C)[C@@H]4CC[C@@]3(C)[C@]1(C)CC2,EC50 [3]: Nd(Toxic); Activity [4]: Toxic; IC50 [5]: Nd(Toxic); Activity [6]: Toxic
> 25 µM,COC(=O)[C@]12CCC(C)(C)C[C@H]1C1=CC[C@@H]3[C@@]4(C)C=C(c5ccc(OC)cc5)C(=O)C(C)(C)[C@@H]4CC[C@@]3(C)[C@]1(C)CC2,
> 25 µM,COC(=O)[C@]12CCC(C)(C)C[C@H]1C1=CC[C@@H]3[C@@]4(C)C=C(c5ccccc5)C(=O)C(C)(C)[C@@H]4CC[C@@]3(C)[C@]1(C)CC2,
> 25 µM,COC(=O)[C@]12CCC(C)(C)C[C@H]1C1=CC[C@@H]3[C@@]4(C)C=C(Br)C(=O)C(C)(C)[C@@H]4CC[C@@]3(C)[C@]1(C)CC2,
> 25 µM,CCOC(=O)/C=C/C1=C[C@]2(C)[C@H]3CC=C4[C@@H]5CC(C)(C)CC[C@]5(C(=O)OC)CC[C@@]4(C)[C@]3(C)CC[C@H]2C(C)(C)C1=O,
> 25 µM,COC(=O)[C@]12CCC(C)(C)C[C@H]1C1=CC[C@@H]3[C@@]4(C)C=C(C#Cc5ccccc5)C(=O)C(C)(C)[C@@H]4CC[C@@]3(C)[C@]1(C)CC2,
15.3 µM,COC(=O)[C@]12CCC(C)(C)C[C@H]1C1=CC[C@@H]3[C@@]4(C)C=C(C#N)C(=O)C(C)(C)[C@@H]4CC[C@@]3(C)[C@]1(C)CC2,Ratio [2]: 1.69
